Apaf1 inhib: blocks human Apaf-1 apoptosome activity; reconstituted apoptosome caspase-3 activity, DEVD-Rh110 fluorescence; inhibition, % at 20 µM; actives 0.71% (n = 330,000); O14727; active = inhibition of at least 40% at 20 µM;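 note: plate controls were DMSO wells for no effect and DEVD-CHO caspase inhibitor wells for full effect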
Target sequence (O14727 whole entry, looked up): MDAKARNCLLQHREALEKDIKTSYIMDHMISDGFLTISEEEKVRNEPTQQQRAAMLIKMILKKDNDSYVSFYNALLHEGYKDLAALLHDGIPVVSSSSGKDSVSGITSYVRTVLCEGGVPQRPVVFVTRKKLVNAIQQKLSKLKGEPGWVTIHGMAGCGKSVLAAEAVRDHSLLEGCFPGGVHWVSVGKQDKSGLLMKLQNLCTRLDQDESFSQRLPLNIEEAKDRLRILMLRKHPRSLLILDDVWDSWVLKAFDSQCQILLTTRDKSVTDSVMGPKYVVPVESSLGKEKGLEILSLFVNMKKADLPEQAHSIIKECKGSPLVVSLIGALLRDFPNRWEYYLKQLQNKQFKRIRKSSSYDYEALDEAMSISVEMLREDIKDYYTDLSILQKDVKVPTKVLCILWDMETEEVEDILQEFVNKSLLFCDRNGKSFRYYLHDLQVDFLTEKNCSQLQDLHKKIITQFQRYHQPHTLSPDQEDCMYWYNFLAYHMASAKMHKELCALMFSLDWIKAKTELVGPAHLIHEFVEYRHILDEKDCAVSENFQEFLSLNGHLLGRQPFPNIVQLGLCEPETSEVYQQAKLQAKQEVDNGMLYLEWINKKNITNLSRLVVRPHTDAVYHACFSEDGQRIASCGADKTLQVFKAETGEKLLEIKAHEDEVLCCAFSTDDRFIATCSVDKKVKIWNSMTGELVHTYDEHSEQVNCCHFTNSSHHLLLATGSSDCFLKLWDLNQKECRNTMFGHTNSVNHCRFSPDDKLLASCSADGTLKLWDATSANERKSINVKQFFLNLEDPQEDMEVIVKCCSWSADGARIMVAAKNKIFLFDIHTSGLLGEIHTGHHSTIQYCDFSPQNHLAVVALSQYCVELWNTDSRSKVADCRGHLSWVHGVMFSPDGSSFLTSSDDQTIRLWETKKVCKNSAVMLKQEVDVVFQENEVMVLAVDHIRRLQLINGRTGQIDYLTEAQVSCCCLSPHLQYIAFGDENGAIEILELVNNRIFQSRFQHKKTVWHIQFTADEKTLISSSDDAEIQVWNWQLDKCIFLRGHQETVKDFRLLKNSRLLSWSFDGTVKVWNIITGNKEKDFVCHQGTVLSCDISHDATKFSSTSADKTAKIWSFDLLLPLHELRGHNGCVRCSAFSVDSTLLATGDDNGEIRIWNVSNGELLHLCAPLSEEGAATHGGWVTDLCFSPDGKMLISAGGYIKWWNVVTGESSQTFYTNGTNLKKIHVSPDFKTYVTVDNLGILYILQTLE
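Material: reconstituted apoptosome with Apaf-1, cytochrome c, caspase-9, procaspase-3, dATP / Buffer or medium: pH 7.5 Hepes buffer with CHAPS, BSA, DTT / Also added: cytochrome c with DEVD-Rh110 / Schedule: compound with Apaf-1, dATP, procaspase-3 30 min, then 50 min reaction, room temperature / Technique: rhodamine 110 fluorescence at Ex 480/Em 540 nm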
UPR CHOP act: apoptotic UPR (CHOP) activation | CHO-CHOP luciferase reporter, luminescence; percent of tunicamycin response over DMSO baseline | activation, % at 10 µM | actives 0.34% (n = 330,000);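 active = at 10 µM dose, activation of 40% or more, normalized to positive control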;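 note: 100% = tunicamycin at 10 µg/mL and 0% = DMSO alone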
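Dosing – one dose, 10 µM in 0.5% DMSO · System – CHO-CHOP cells, stable luciferase reporter of PERK-eIF2a-CHOP signalling · Input – 500 cells/well · Control set – tunicamycin 10 µg/mL final as positive, DMSO-only wells as negative · Timing – 6 h compound treatment, 37 °C · Measure – % activation vs tunicamycin · Technique – luminescence read with Steady-Glo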
UPR XBP1 act: adaptive UPR (XBP1) activation. actives 0.33% (n = 330,000). CHO-XBP1 luciferase reporter, IRE1-XBP1 UPR activation, luminescence; percent of tunicamycin response, DMSO as zero. activation, % at 20 µM. AID 463104;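 active = versus positive control, 20 µM dose yields 30% or more activation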;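 note: 100% = tunicamycin at 10 µg/mL and 0% = DMSO only wells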
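Material: CHO-XBP1 cells stably carrying IRE1-XBP1-driven luciferase reporter / Amount: 1000 cells per well / Compound: 20 µM, 1% DMSO / Times: 6 h treatment, 37 °C / Detection: luciferase luminescence / Measure: % activation of reporter signal versus tunicamycin and DMSO controls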
Mdm2-MdmX inh: inhibitors of human Mdm2/MdmX interaction | actives 3% (n = 330,000) | inhibition, % at 8 µM | O15151+Q00987 | AID 485346 | SaOS-2 split-luciferase Mdm2/MdmX complementation, luminescence;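 active = inhibition of at least 50% at 8 µM in the primary screen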
UBC13 inh: inhibitors of human UBC13 polyubiquitin chain formation; P61088; TR-FRET; inhibition, % at 20 µM; actives 0.47% (n = 330,000); in the data active = inhibition above about 45%, passing the limit was not always enough
Mdm2-MdmX conf: confirmation of human Mdm2/MdmX interaction inhibitors. shares compounds with Mdm2-MdmX inh. Mdm2-MdmX binding, luminescent assay. inhibition, % at 8 µM. actives 55% (n = 10,000). AID 489028; in the data active = inhibition above about 40%
Full FLuc ctr: counter-screen for Mdm2/MdmX inhibitors: full-length luciferase | shares compounds with Mdm2-MdmX inh | SaOS-2 full-length luciferase counterscreen, luminescence | inhibition, % at 8 µM | actives 77% (n = 6,200) | AID 504607;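 active = mean inhibition at 8 µM reaching about 37%, which flags the compound as non-specific, limit read from the data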;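 note: p53-null SaOS-2 cells with luciferase driven by a doxycycline-inducible promoter; compound on cells about two nights before reading with doxycycline added after day one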
An asterisk follows results filed as active; i = inactive; x = no result given. Rows were chosen to be rich in hits. Some 4.1% of all compounds tested hit in one or more screens of this group.

SMILES	Apaf1 inhib	UPR CHOP act	UPR XBP1 act	Mdm2-MdmX inh	UBC13 inh	Mdm2-MdmX conf	Full FLuc ctr
COC(=O)[C@]1(Cc2ccccc2)N[C@H](c2ccc(-c3ccccc3)cc2)[C@@H]2C(=O)N(C)C(=O)[C@@H]21	11	-1	-2	30	-4	x	x
O=C(CN1C(=O)/C(=C\c2cccc(Br)c2)Oc2ccccc21)NCCCN1CCOCC1	27	7	17	63*	42	11	x
COc1cccc2sc(Nc3nc(-c4ccncc4)cs3)nc12	-14	3	28	61*	-7	46*	51*
COc1ccc(NC(=O)/C(C#N)=C\c2cc(C)n(-c3ccc4c(c3)OCO4)c2C)cc1	26	-1	1	58*	-36	55*	75*
COc1ccc2cc3c(N)nn(C(=O)c4ccc(F)cc4)c3nc2c1	-5	0	-1	82*	-4	89*	47*
CC1CCN(CCc2nc3cc(NC(=O)COc4ccc(Cl)cc4)ccc3n2C)CC1	31	2	-4	57*	16	35	x
CCOc1ccccc1/C=N/NC(=O)c1nnn(-c2nonc2N)c1CN1CCCCCC1	10	1	-1	2	-14	x	x
CSc1ccc(/C=N/NC(=O)COc2ccc(Br)cc2Cl)cc1	17	2	-1	28	-23	x	x
COc1cccc(/C=N/Nc2nc3ccccc3[nH]2)c1O	21	2	3	61*	-20	40*	61*
CC[C@]1(c2ccccc2)C(=O)N(C(=O)OC)N1C(=O)OC	0	-1	-3	33	-7	x	x
O=C(Cc1ccc(N2CCNC2=O)cc1)N1CCCC(Nc2ccc(F)c(F)c2)C1 (stereo unspecified)	3	3	-5	54*	-6	75*	56*
CCOC(=O)N1CCN(C(=O)c2cc3c(s2)-c2c(C)cccc2OC3)CC1	13	1	0	9	19	x	x
Cc1csc(=O)n1CC(=O)Nc1ccc(Cl)cc1F	-5	1	3	-21	3	x	x
NC(=O)[C@H]1CC2(CC(c3cccc(NC(=O)COc4ccc(Cl)cc4)c3)=NO2)CN1C(=O)c1ccc(Cl)cc1 (stereo partly specified)	24	2	2	43	-5	x	x
Cc1cc(C)cc(C(=O)N2CC(=O)Nc3ccccc32)c1	-5	-2	24	58*	5	60*	77*
NS(=O)(=O)c1ccc(CCNC(=O)c2cc(-c3ccccn3)nc3ccc(Br)cc23)cc1	-7	6	15	77*	-25	16	x
CC(C)(C)C(=O)O/N=C(\N)Cc1ccc(-c2csnn2)cc1	-13	-1	2	77*	-15	18	x
Cc1cnn(-c2cc(Oc3ccccc3)ncn2)c1	16	8	7	-45	-3	x	x
COCCN(C(=O)C1CCCC1)c1c(N)n(Cc2ccccc2)c(=O)[nH]c1=O	2	0	-4	9	1	x	x
CCC(C)c1ccc(NC(=S)NC2CCN(Cc3ccccc3)CC2)cc1 (stereo unspecified)	4	0	-2	76*	14	29	x
Cn1c(-c2ccccc2)cc2c3no[n+]([O-])c3ccc21	7	4	4	58*	8	73*	53*
COc1ccc(NC(=O)Oc2cc(C)ccc2C(C)C)cc1	-3	0	1	-16	4	x	x
O=C(Nc1ccc2nc3n(c(=O)c2c1)CCCCC3)c1cc([N+](=O)[O-])ccc1F	6	26	-4	98*	7	79*	22
Cn1c(=O)n(C)c2cc(/C=C3/NC(=O)N(Cc4ccccc4)C3=O)ccc21	1	0	4	51*	2	39	88*
CS(=O)(=O)N1CCN(c2ccc(NC(=O)C(c3ccccc3)c3ccccc3)cc2)CC1	7	-1	-1	7	-2	x	x
SMILES	Apaf1 inhib	UPR CHOP act	UPR XBP1 act	Mdm2-MdmX inh	UBC13 inh	Mdm2-MdmX conf	Full FLuc ctr
C=CCN1N=C(c2ccc(NC(=O)c3ccccc3)cc2)CSC1=O	4	10	11	66*	-5	4	x
CC1=Nc2cc(C(=O)O)ccc2Sc2ccc(Br)cc21	-4	0	-3	-23	-34	x	x
O=C(O)c1cccc2c1C(=O)c1ccccc1C2=O	3	-1	1	7	-6	x	x
CC(C)c1ccc(NC(=O)CSc2nc3ccccc3nc2N2CCCC2)cc1	11	1	-1	18	0	x	x
Nc1c(S(=O)(=O)c2cccc(Cl)c2)c2nc3ccccc3nc2n1/N=C/c1ccc(O)c(O)c1	26	16	12	84*	-23	35	x
COCc1cc(=O)[nH]c(Nc2nc(C)c3ccccc3n2)n1	7	-1	2	25	-5	x	x
CCN1C(=O)[C@H]2[C@@H](c3ccc(-c4ccccc4)c(OC)c3)N[C@@](Cc3ccccc3)(C(=O)OC)[C@H]2C1=O	20	4	-4	33	-1	x	x
CN(C)CCCN(C(=O)c1ccc(S(=O)(=O)N(C)C)cc1)c1nc2cc3c(cc2s1)OCO3	-15	1	0	4	33	x	x
CCOC(=O)C1Nc2ccc(C(F)(F)F)cc2C2c3ccccc3CC12 (stereo unspecified)	29	-7	-8	97*	23	70*	43*
COc1ccccc1NS(=O)(=O)c1cc(NC(=O)c2ccc(=O)[nH]c2)ccc1N1CCOCC1	9	-2	-4	-5	-7	x	x
COC(=O)Cn1c(=NC(=O)c2ccc(Cl)s2)sc2cc(C)ccc21	-1	7	2	11	16	x	x
Cc1cccn2c(=O)c(/C=C(\C#N)C(=O)NCc3ccccc3)c(N3CCC(C(N)=O)CC3)nc12	-11	1	4	64*	7	1	x
COc1cc(OC)cc(N(C(=O)c2snc(C(N)=O)c2N)C(C(=O)NCC2CCCO2)c2ccc(C)o2)c1 (stereo unspecified)	10	0	-8	1	4	x	x
CC(=O)c1ccc(N2CCN(C(=O)c3c(-c4ccccc4Cl)noc3C)CC2)cc1	11	1	-4	-31	4	x	x
Oc1ccc(N=Nc2ccc3c(c2)OCO3)c2ccccc12	-23	66*	0	94*	-101	92*	59*
CCCCN(CCCC)c1ncnc2nc[nH]c12	-1	-1	-1	42	29	x	x
Cc1ccc(S(=O)(=O)N2CCN(c3ccc(S(=O)(=O)N4CCOCC4)cn3)CC2)cc1	7	3	4	66*	10	-16	x
Nc1ccc(O)c2c1C(=O)c1ccccc1C2=O	-4	1	4	20	-220	x	x

High-throughput results deposited in PubChem BioAssay by Sanford-Burnham Center for Chemical Genomics.
